Assay results reported in ChEMBL document CHEMBL2057123, “Design and synthesis of novel lactate dehydrogenase A inhibitors by fragment-based lead generation” (J Med Chem, 2012).
Calls of active or inactive are those of the source. The rule behind the calls is not given here.

Columns and labels:
[1] = target: T1, L-lactate dehydrogenase A chain (Homo sapiens, UniProt P00338); assay: Binding affinity to 6-His-tagged human LDHA (2 to 322 amino acid residue) expressed in Escherichia coli BL21 (DE3) cells by SPR analysis
[2] = target: L-lactate dehydrogenase B chain (Homo sapiens, UniProt P07195); assay: Inhibition of human recombinant LDHB (2 to 334 amino acid residue) expressed in Escherichia coli BL21 (DE3) cells after 10 mins by spectrophotometric analysis
Sequence of L-lactate dehydrogenase B chain (P07195 whole entry, the tested form may be a part): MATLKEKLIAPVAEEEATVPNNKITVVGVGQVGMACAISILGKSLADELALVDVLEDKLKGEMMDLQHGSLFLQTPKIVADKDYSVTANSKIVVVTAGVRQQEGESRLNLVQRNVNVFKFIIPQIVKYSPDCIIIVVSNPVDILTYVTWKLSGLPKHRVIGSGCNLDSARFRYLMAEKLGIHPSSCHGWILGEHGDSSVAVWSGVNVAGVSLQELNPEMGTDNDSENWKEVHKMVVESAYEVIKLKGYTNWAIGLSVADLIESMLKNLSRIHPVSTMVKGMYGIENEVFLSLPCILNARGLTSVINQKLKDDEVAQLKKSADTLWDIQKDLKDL

[3] = target: T1, L-lactate dehydrogenase A chain; assay: Inhibition of full length human recombinant LDHA expressed in Escherichia coli BL21 (DE3) cells after 10 mins by spectrophotometric analysis
[4] = target: T1, L-lactate dehydrogenase A chain; assay: Binding affinity to 6-His-tagged human LDHA (2 to 322 amino acid residue) expressed in Escherichia coli BL21 (DE3) cells by NMR analysis in presence of NADH
[5] = target: T1, L-lactate dehydrogenase A chain; assay: Binding affinity to 6-His-tagged human LDHA (2 to 322 amino acid residue) expressed in Escherichia coli BL21 (DE3) cells by NMR analysis in presence of NAD+
Method in brief: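 Ligand-observed NMR at 298 K, 600 MHz, in 100 mM HEPES pH 7.5, 2 mM TCEP, 0.02% sodium azide, with 1 mM NAD⁺ present. Binding was detected by WaterLOGSY and T₁ρ-filtered 1D spectra (LDHA 40−48 μM monomer). […] Single experiment.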

| Structure (SMILES) | IC50 [3] [µM] | Kd ([1]; read-out: Kd) [µM] | Kd ([4]; read-out: Kd) [µM] | further results |
| --- | --- | --- | --- | --- |
| Cc1nc2ccc(NC(=O)CCC(=O)O)cc2s1 | > 500 | 500 | 540 |  |
| NC(=O)C1=CN([C@@H]2O[C@H](COP(=O)(O)O)[C@@H](O)[C@H]2O)C=CC1 | > 500 |  | 4000 | Kd ([1]; bl21-de3): Not Active |
| c1cncc(-c2nc3ccccc3[nH]2)c1 | > 500 |  | 1400 | Kd ([1]; bl21-de3): Not Active |
| CC(=O)Nc1ccc2nc(C)sc2c1 | > 500 | 790 |  |  |
| O=c1[nH]n(-c2ccccc2)c2ncccc12 | > 500 | 1600 | 300 |  |
| Nc1ncnc2c1ncn2[C@@H]1O[C@H](COP(=O)(O)O)[C@@H](O)[C@H]1O [ADENOSINE PHOSPHATE] | > 500 |  | 650 | Kd ([1]; bl21-de3): Not Active |
| NS(=O)(=O)c1ccc(O)c2ccccc12 | > 500 |  | 400 | Kd ([1]; bl21-de3): Not Active |
| CCCSc1nc2ccc(NC(=O)CCNC(N)=O)cc2s1 | > 500 | 35 |  | Kd ([4]; bl21-de3): Active |
| COCCNc1ncnc2ccccc12 | > 500 | 3000 | 2400 |  |
| COc1ccc(CC(C(=O)O)C(=O)O)cc1 | > 500 | 1100 | 240 |  |
| CCCSc1nc2ccc(NC(=O)CCC(=O)O)cc2s1 | > 500 | 40 | 92 |  |
| O=C(O)c1ccc2ccccc2c1O [CARBOXYNAPHTHOL] | > 500 |  | 640 | Kd ([1]; bl21-de3): Not Active |
| O=C(O)CC(=O)O [MALONIC ACID] |  |  | 5000 |  |
| Clc1ccccc1-c1nnn[nH]1 |  |  |  | Kd ([1]; bl21-de3): Not Active |
| Cc1nc2ccc(NC(=O)CCNC(N)=O)cc2s1 |  |  |  | Kd ([4]; bl21-de3): Active |
| O=C(O)c1cc2c(C(F)(F)F)cc(-c3ccccc3)cc2n1O | > 500 |  | > 9 |  |

Further lines, with some results ahead:

| IC50 [3] [µM] | Kd ([1]; read-out: Kd) [µM] | Kd ([4]; read-out: Kd) [µM] | Structure (SMILES) | further results |
| --- | --- | --- | --- | --- |
| 450 |  |  | O=C(O)c1nsnc1O | Kd ([1]; bl21-de3): Not Active; IC50 [2]: 7.8 µM |
| 4.2 |  |  | Cc1nc2ccc(NC(=O)CCNC(=O)NCCOc3ccc(CC(C(=O)O)C(=O)O)cc3)cc2s1 |  |
| 0.5 |  |  | Cc1nc2ccc(NC(=O)CCNC(=O)CCCc3ccc(CC(C(=O)O)C(=O)O)cc3)cc2s1 |  |
| 0.29 | 0.06 |  | CCCSc1nc2ccc(NC(=O)CCNC(=O)NCCc3ccc(CC(C(=O)O)C(=O)O)cc3)cc2s1 |  |
| 7.4 | 0.18 |  | CCCSc1nc2ccc(NC(=O)CCNC(=O)NCCc3ccc(OC(C(=O)O)C(=O)O)cc3)cc2s1 |  |
| 0.27 | 0.008 |  | CCCSc1nc2ccc(NC(=O)CCNC(=O)CCCc3ccc(CC(C(=O)O)C(=O)O)cc3)cc2s1 |  |
| 3.1 | 0.046 |  | CCCSc1nc2ccc(NC(=O)CCNC(=O)NCCOc3ccc(CC(C(=O)O)C(=O)O)cc3)cc2s1 |  |
| 132 | 12.8 |  | NC(=O)C1=CN([C@@H]2O[C@H](COP(=O)(O)OP(=O)(O)OC[C@H]3O[C@@H](n4cnc5c(N)ncnc54)[C@H](O)[C@@H]3O)[C@@H](O)[C@H]2O)CCC1 | Activity [5]: Active; IC50 [2]: 9.4 µM |
| 29.5 | 1.2 |  | Cc1nc2ccc(NC(=O)CCNC(=O)NCCc3ccc(OC(C(=O)O)C(=O)O)cc3)cc2s1 |  |
| 1.9 |  |  | Cc1nc2ccc(NC(=O)CCNC(=O)NCCc3ccc(CC(C(=O)O)C(=O)O)cc3)cc2s1 |  |
| 86.2 | 3.2 |  | Cc1nc2ccc(NC(=O)CCNC(=O)NCCOc3ccc(CCC(=O)O)cc3)cc2s1 |  |
